Laboratory results reported in ChEMBL document CHEMBL1799978, “Akt-dependent anabolic activity of natural and synthetic brassinosteroids in rat skeletal muscle cells” (J Med Chem, 2011).
Activity calls are given as the source filed them.

What was measured:
NIH3T3 [1] = assay: Cytotoxicity against mouse NIH/3T3 cells at 0.3 to 30 uM after 24 hrs by MTT assay; format: cell-based; conditions: nih3t3, 24 h
Procedure, shortened: (§1)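 NIH-3T3 murine fibroblasts grown in DMEM with 10% FBS at 37°C in 5% CO2. Exposed to 0.3–30 μM for 24 h at 37 °C. MTT read at 550 nm. Absorbance expressed relative to vehicle control cells (taken as 100% proliferation). n=6 from repeated experiments.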

L6 [2] = assay: Increase in protein synthesis in rat L6 cells assessed as [3H]-phenylalanine incorporation at 10 uM after 4 hrs by scintillation counting relative to control; format: functional
Procedure, shortened: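 L6 myotubes (differentiated in 2% serum) washed with serum-free DMEM. Incubated 4 h with 0.5 μCi/mL [3H]-phenylalanine plus vehicle (0.1% ethanol), compound (0.3–30 μM, or 10 μM), or 6.5 nM IGF-1. Protein precipitated with 5% TCA, dissolved in 0.5 N NaOH, scintillation-counted, normalized to mg protein (BCA). Triplicate; ANOVA/Dunnett.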

L6 [3] = assay: Decrease in protein degradation in rat L6 cells assessed as release of acid-soluble [3H]-phenylalanine into the media normalized by total protein at 10 uM after 4 hrs by scintillation counting relative to control; format: functional; set-up: scale not given: the % may be the effect or the level left
Procedure, shortened: (§2)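 L6 myoblasts differentiated 7–9 d in 2% serum into myotubes. Proteins labelled 16 h with 1.5 μCi/mL [3H]-phenylalanine, then washed. Cells treated 4 h in serum-free medium with vehicle (0.1% ethanol), compound (0.3–30 μM; single-point screen 10 μM), or 10 nM insulin. Medium TCA-precipitated and released [3H]-phenylalanine counted, normalized to mg cell protein (BCA). Triplicate; one-way ANOVA with Dunnett's test.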

L6 [4] = assay: Activation of Akt phosphorylation at Ser473 in rat L6 cells at 10 uM after 1 hr by Western blot analysis; format: cell-based
Procedure, shortened: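 Differentiated L6 myotubes exposed to 10 μM compound for 1 h; IGF-1 6.5 nM for 10 min served as positive control. Lysis in ice-cold RIPA with 10 mM NaF, 2 mM orthovanadate, 1 mM PMSF and protease inhibitors, spun 12,000 g 20 min 4°C. Lysates normalized to 50 μg soluble protein, immunoblotted for phospho-Akt (Ser473); stripped blots reprobed for total Akt as loading control; ECL detection.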

L6 [5] = assay: Cytotoxicity against rat L6 cells up to 30 uM after 24 hrs by MTT assay; format: cell-based; conditions: l6, 24 h
Procedure, shortened: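 Fully differentiated L6 myotubes (myoblasts fused after 7–9 d in 2% serum) treated with compounds up to 30 μM against 0.1% ethanol vehicle. Viability by MTT assay in triplicate, read at 550 nm, alongside cytological observation.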

Rattus norvegicus [6] = assay: Upregulation of Adar1d gene expression in Wistar rat at 60 mg/kg, po qd for 24 days by PCR analysis relative to control; format: functional
Procedure, shortened: (§3)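 Male Wistar rats gavaged daily 24 d with 60 mg/kg or vehicle (5% DMSO in corn oil). RNA from pooled (n=5) frozen gastrocnemius samples run on a rat insulin signaling PCR array (84 genes). Fold change computed as 2^(-ΔCt), with a 4-fold threshold.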

L6 [7] = assay: Decrease in protein degradation in rat L6 cells assessed as release of acid-soluble [3H]-phenylalanine into the media normalized by total protein at 1 uM after 4 hrs by scintillation counting relative to control; format: functional; set-up: scale not given: the % may be the effect or the level left; procedure, shortened: as §2
Rattus norvegicus [8] = assay: Induction of Myf5 mRNA expression in Wistar rat at 60 mg/kg, po qd for 24 days by RT-PCR analysis relative to control; format: functional
Procedure, shortened: (§4)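 Gastrocnemius muscle from male Wistar rats dosed orally with 60 mg/kg daily for 24 d, or vehicle. Conventional RT-PCR on individual muscle samples (n=5 per group), duplicate determinations. Compared with control by Student t test.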

Rattus norvegicus [9] = assay: Upregulation of Igf2 gene expression in Wistar rat at 60 mg/kg, po qd for 24 days by PCR analysis relative to control; format: functional; procedure, shortened: as §4
Rattus norvegicus [10] = assay: Upregulation of Igfbp1 gene expression in Wistar rat at 60 mg/kg, po qd for 24 days by PCR analysis relative to control; format: functional; procedure, shortened: as §3
Rattus norvegicus [11] = assay: Anabolic effect in Wistar rat assessed as increase in lean body mass at 60 mg/kg, po qd for 24 days; format: functional
Rattus norvegicus [12] = assay: Upregulation of Fbp2 gene expression in Wistar rat at 60 mg/kg, po qd for 24 days by PCR analysis relative to control; format: functional; procedure, shortened: as §3
Rattus norvegicus [13] = assay: Upregulation of Srebf1 gene expression in Wistar rat at 60 mg/kg, po qd for 24 days by PCR analysis relative to control; format: functional; procedure, shortened: as §3
Rattus norvegicus [14] = assay: Induction of Myod1 mRNA expression in Wistar rat at 60 mg/kg, po qd for 24 days by RT-PCR analysis relative to control; format: functional; procedure, shortened: as §4
Rattus norvegicus [15] = assay: Induction of Myf6 mRNA expression in Wistar rat at 60 mg/kg, po qd for 24 days by RT-PCR analysis relative to control; format: functional; procedure, shortened: as §4
L6 [16] = assay: Increase in protein synthesis in rat L6 cells assessed as [3H]-phenylalanine incorporation at 0.3 to 30 uM after 4 hrs by scintillation counting relative to control
Rattus norvegicus [17] = assay: Induction of Myog mRNA expression in Wistar rat at 60 mg/kg, po qd for 24 days by RT-PCR analysis relative to control; format: functional; procedure, shortened: as §4
Rattus norvegicus [18] = assay: Anabolic effect in Wistar rat assessed as increase in limb grip strength at 60 mg/kg, po qd for 24 days; format: functional, organism-based; set-up: dose 60 mg/kg
L6 [19] = assay: Decrease in protein degradation in rat L6 cells assessed as release of acid-soluble [3H]-phenylalanine into the media normalized by total protein at 0.3 to 20 uM after 4 hrs by scintillation counting relative to control; format: functional, cell-based; procedure, shortened: as §2
Rattus norvegicus [20] = assay: Effect on Eif2b1 gene expression in Wistar rat at 60 mg/kg, po qd for 24 days by PCR analysis relative to control; format: functional, organism-based; set-up: dose 60 mg/kg; procedure, shortened: as §3
NIH3T3 [21] = assay: Cytotoxicity against mouse NIH/3T3 cells after 24 hrs by MTT assay; format: cell-based; conditions: NIH3T3, 24 h; procedure, shortened: as §1

## CC[C@@H](C(C)C)[C@H](O)[C@@H](O)[C@@H](C)[C@H]1CC[C@H]2[C@@H]3CC(=O)[C@H]4C[C@H](F)CC[C@]4(C)[C@H]3CC[C@]12C
NIH3T3 [1]
  Activity: Toxic
L6 [2]
  Activity: 23%
L6 [3]
  Activity: -16%
L6 [4]
  Activity: Active
L6 [5]
  Activity: Non-toxic

## CC[C@@H](C(C)C)[C@H](O)[C@@H](O)[C@@H](C)[C@H]1CC[C@H]2[C@@H]3CC(=O)N[C@H]4C[C@H](O)[C@H](O)C[C@]4(C)[C@H]3CC[C@]12C
L6 [2]
  Activity: 3%
L6 [3]
  Activity: -14%
L6 [4]
  Activity: Active
L6 [5]
  Activity: Non-toxic

## CC[C@@H](C(C)C)[C@H](O)[C@@H](O)[C@@H](C)[C@H]1CC[C@H]2[C@@H]3COC(=O)[C@H]4C[C@H](O)[C@H](O)C[C@]4(C)[C@H]3CC[C@]12C
Rattus norvegicus [6]
  fold change (FC): 6.5
L6 [7]
  Activity: 8.2%
NIH3T3 [1]
  Activity: Non-toxic
Rattus norvegicus [8]
  fold change (FC): 1.3
Rattus norvegicus [9]
  fold change (FC): 1.4
Rattus norvegicus [10]
  fold change (FC): 2.5
L6 [2]
  Activity: 37%
Rattus norvegicus [11]
  Activity: 14.2%
L6 [3]
  Activity: -24%
Rattus norvegicus [12]
  fold change (FC): 4.5
Rattus norvegicus [13]
  fold change (FC): 2.5
Rattus norvegicus [14]
  fold change (FC): 2.1
Rattus norvegicus [15]
  fold change (FC): 1.3
L6 [16]
  Activity: 36.9%
Rattus norvegicus [17]
  fold change (FC): 1.7
Rattus norvegicus [18]
  Activity: Active
L6 [19]
  Activity: Dose-dependent effect
L6 [4]
  Activity: Active
Rattus norvegicus [20]
  Activity: inactive
L6 [5]
  Activity: Non-toxic

## CC[C@@H](C(C)C)[C@H](O)[C@@H](O)[C@@H](C)[C@H]1CC[C@H]2[C@@H]3CC(=O)[C@H]4C[C@H](O)[C@H](O)C[C@]4(C)[C@H]3CC[C@]12C
L6 [7]
  Activity: 8.7%
NIH3T3 [1]
  Activity: Non-toxic
L6 [2]
  Activity: 41%
L6 [3]
  Activity: -23%
L6 [16]
  Activity: 40.7%
L6 [19]
  Activity: Dose-dependent effect
L6 [4]
  Activity: Active
L6 [5]
  Activity: Non-toxic

## CC[C@H](C(C)C)[C@H](O)[C@@H](O)[C@@H](C)[C@H]1CC[C@H]2[C@@H]3COC(=O)[C@H]4C[C@H](F)CC[C@]4(C)[C@H]3CC[C@]12C
NIH3T3 [1]
  Activity: Toxic
L6 [2]
  Activity: 25%
L6 [3]
  Activity: -21%
L6 [4]
  Activity: Active
L6 [5]
  Activity: Non-toxic

## CC(C)[C@@H](C)[C@H](O)[C@@H](O)[C@@H](C)[C@H]1CC[C@H]2[C@@H]3COC(=O)[C@H]4C[C@H](O)[C@H](O)C[C@]4(C)[C@H]3CC[C@]12C
L6 [2]
  Activity: 4%
L6 [3]
  Activity: -6%
L6 [4]
  Activity: Active
L6 [5]
  Activity: Non-toxic

## CC(C)[C@@H](C)[C@@H](O)[C@H](O)[C@@H](C)[C@H]1CC[C@H]2[C@@H]3COC(=O)[C@H]4C[C@H](O)[C@H](O)C[C@]4(C)[C@H]3CC[C@]12C
L6 [2]
  Activity: 12%
L6 [3]
  Activity: -7%
L6 [4]
  Activity: Active
L6 [5]
  Activity: Non-toxic

## CC[C@@H](C(C)C)[C@@H](O)[C@H](O)[C@@H](C)[C@H]1CC[C@H]2[C@@H]3COC(=O)[C@H]4C[C@H](O)[C@H](O)C[C@]4(C)[C@H]3CC[C@]12C
L6 [2]
  Activity: 13%
L6 [3]
  Activity: -15%
L6 [4]
  Activity: Active
L6 [5]
  Activity: Non-toxic

## CC[C@@H](C(C)C)[C@H](O)[C@@H](O)[C@@H](C)[C@H]1CC[C@H]2[C@@H]3CNC(=O)[C@H]4C[C@H](O)[C@H](O)C[C@]4(C)[C@H]3CC[C@]12C
L6 [2]
  Activity: 21%
NIH3T3 [21]
  IC50: 12.5 µM
L6 [3]
  Activity: -1%
L6 [4]
  Activity: Active
L6 [5]
  Activity: Non-toxic
